Assay outcomes: PubChem BioAssay, The Scripps Research Institute Molecular Screening Center
core dimer inh: blocks dimerization of HCV core protein | TR-FRET GST/Flag-core106 dimerization, 1536-well | 0.33% of 300,000 active | AID 1899 | inhibition, % at 5 µM;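 active means inhibition above the mean of all tested compounds plus 3 SD, set per screening campaign, cut at about 45% in these data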
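Material: Tagged HCV core106 pair (GST and Flag) | Amount: GST-core106 13.5 nM, Flag-core106 17 nM | Medium: KF-containing HEPES buffer, pH 7.45, DTT, CHAPS, BSA | Reagent: Eu donor and XL665 acceptor anti-tag antibodies | Schedule: 4 h at 22.5 °C | Technique: Time-resolved FRET, ex 340 nm, em 617 and 671 nm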
TAAR1 antagonist: human TAAR1 antagonism | Q96RJ0 | CHO RD-HGA16 TAAR1, Fluo-8 calcium fluorescence, antagonist | inhibition, % at 3 µM | 1.5% of 360,000 active;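 active means inhibition above a per-plate cutoff, the mean inhibition of test compounds on that plate plus 3 SD, cut at about 49% in these data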;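 further: 0% = DMSO plus EC80 beta-PEA response and 100% = DMSO alone without agonist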
Target sequence (Q96RJ0 whole entry, looked up): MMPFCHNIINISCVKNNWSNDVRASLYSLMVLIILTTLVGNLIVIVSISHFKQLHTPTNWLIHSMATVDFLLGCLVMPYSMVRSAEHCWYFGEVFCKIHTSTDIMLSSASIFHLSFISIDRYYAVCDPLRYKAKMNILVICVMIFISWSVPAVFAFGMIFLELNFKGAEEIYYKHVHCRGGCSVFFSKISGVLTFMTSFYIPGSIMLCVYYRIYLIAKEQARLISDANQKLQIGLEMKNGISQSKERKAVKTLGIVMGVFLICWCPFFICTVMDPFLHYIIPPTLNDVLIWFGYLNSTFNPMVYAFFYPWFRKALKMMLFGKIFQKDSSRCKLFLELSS
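Assay system: CHO-derived RD-HGA16 cells stably expressing human TAAR1 plus Gα16. Timing: 140 s kinetic read after compound, 140 s after agonist. Technique: kinetic Fluo-8 calcium fluorescence measurement. Measure: % inhibition of agonist calcium response.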
rCAG RNA binder: r(CAG) repeat RNA binding. AID 651821. TO-PRO-1 dye displacement fluorescence. 1.3% of 370,000 active. inhibition, % at 3 µM;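 active means inhibition above the plate cutoff, the mean of all test compounds on that plate plus 3 SD, cut at about 35% in these data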;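 further: 0% = DMSO alone and 100% = 100 µM mitoxantrone as full dye displacement; higher means more dye released from RNA so lower well fluorescence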
TAAR1 agonist: agonists of human TAAR1; activation, % at 3 µM; CHO RD-HGA16 TAAR1, Fluo-8 calcium fluorescence; vehicle wells 0%, saturating PEA agonist 100%; 0.99% of 360,000 active; Q96RJ0;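 active means activation above the mean activation of all test compounds in the run plus 3 SD, cut at about 38% in these data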
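System: CHO RD-HGA16 cells carrying human TAAR1 plus Gα16; Incubation: 17-24 h seeding, 75 min 37 °C dye, 30 min RT; Measured by: Fluo-8 fluorescence, 5 s baseline then 140 s kinetic read; Control set: DMSO and PEA EC100; Replication: single well for each compound.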
NS3 helicase inh: HCV NS3 helicase inhibition | NS3 helicase DNA unwinding, Cy5 molecular beacon fluorescence | inhibition, % at 10.9 µM | 0.56% of 290,000 active | AID 1800;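 active means inhibition above the mean of all tested compounds plus 3 SD, set per campaign, cut at about 35% in these data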;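 further: 0% = DMSO wells and 100% = thioflavine S control wells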
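Compound dosing – single dose, 10.9 µM nominal final, DMSO 0.8% final · System – NS3 helicase fragment of HCV · Buffer or medium – MOPS pH 6.5, MgCl2, DTT, Tween20, BSA · Signal – Cy5 beacon fluorescence read at start and 1 h · Also added – annealed dual-labelled DNA beacon duplex, ATP-started · Schedule – 1 h at 25 °C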
rCAG binder conf: r(CAG) RNA repeat binding, confirmation; shares compounds with rCAG RNA binder; 70% of 4,300 active; inhibition, % at 3 µM; TO-PRO-1 dye displacement fluorescence;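 active means inhibition above a per-plate cutoff, the mean inhibition of sample wells plus 3 SD, cut at about 35% in these data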;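 further: loss of TO-PRO-1 fluorescence as compound displaces dye from 1x1 AA loop RNA; 0% = DMSO only wells and 100% = 100 µM mitoxantrone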
dCAG dye counter: disrupts DNA CAG TO-PRO-1 complex, flagging rCAG hits | shares compounds with rCAG RNA binder | inhibition, % at 3 µM | 94% of 4,300 active | d(CAG) DNA oligo TO-PRO-1 dye displacement, fluorescence;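 active means inhibition above its plate's cutoff, the mean test-well inhibition plus 3 SD, cut at about 4.8% in these data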;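 further: 0% = DNA dye mix with DMSO and 100% = 100 µM mitoxantrone; hits displace the dye from DNA and so lower well fluorescence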
dCAG dye DR: DNA CAG dye complex inhibition, dose response counter-screen; shares compounds with rCAG RNA binder; DNA CAG/GTC duplex TO-PRO-1 dye displacement fluorescence; IC50, µM; 20% of 250 active; in the data active means IC50 below about 10 µM
* = called active by the depositor; i = inactive; x = no result shown. Most compounds without a hit are left out; they make up all but 3.7% or so of the library.

SMILES	core dimer inh	TAAR1 antagonist	rCAG RNA binder	TAAR1 agonist	NS3 helicase inh	rCAG binder conf	dCAG dye counter	others
CCOC(=O)[C@]12CCCC=C1N(CCCOC)C(=O)[C@@H]2CC(=O)NCCCN1CCCC1=O	x	x	-1	x	x	x	x
Cc1cccc(NC(=S)N/N=C/c2ccc([N+](=O)[O-])s2)c1	11	-2	36*	9	8	18	11*
CCCCOCCCNC(=O)C[C@@H]1C(=O)N2CCCC3=C2[C@@]1(C(=O)OCC)CCC3	x	x	-4	x	x	x	x
CCOC(=O)[C@]12CCCC3=C1N(CCC3)C(=O)[C@@H](CC(=O)NCc1cccc3ccccc13)C2	x	x	-1	x	x	x	x
N#Cc1ccccc1NCCCN1CCC(C(O)(c2ccccc2)c2ccccc2)CC1	x	x	2	x	x	x	x
O=S(=O)(c1ccccc1Br)N(Cc1cn(CC2CCCCC2)nn1)C1CC1	x	x	-1	x	x	x	x
O=C(NNC(=S)Nc1ccc(Cl)cc1Cl)c1ccc(N2CCOCC2)c([N+](=O)[O-])c1	8	-2	95*	0	-9	87*	63*
NS(=O)(=O)c1ccc(NS(=O)(=O)c2ccc(NC(=O)c3ccc(-c4ccccc4)cc3)cc2)cc1	43	16	59*	9	7	72*	39*
O=C(N/N=C/C=C/c1ccco1)c1cccc([N+](=O)[O-])c1	-1	0	17	5	-1	x	x
Cc1ccc(-c2nnc(SCC(=O)Nc3ccc(F)cc3F)n2Cc2ccco2)cc1	x	x	7	x	x	x	x
O=C(O)c1ccc(NC2=C/C(=N/S(=O)(=O)c3ccccc3)c3ccccc3C2=O)cc1	x	29	61*	7	11	38*	11*
CCOc1ccc(-n2c(SCC(=O)Nc3ccc(S(=O)(=O)Nc4nccs4)cc3)nnc2-c2ccccc2)cc1	x	x	80*	x	x	72*	38*
O=C(C(=O)N1CCOCC1)c1cn(CC(=O)N2CCc3ccccc3C2)c2ccccc12	-1	-14	-2	2	11	x	x
COc1ccc(CNC(=O)c2cccnc2Sc2ccc(C)c(C)c2)cc1	5	25	1	20	1	x	x
CCN(CC)c1ccc(-c2nn3c(-c4ccccc4Cl)nnc3s2)cc1	x	x	9	x	x	x	x
Cc1ccc(C(=O)Nc2ccccc2C(=O)O)cc1S(=O)(=O)NC1CCCCC1	-9	-60	70*	1	-3	61*	22*
COc1ccccc1NC(=O)C(=O)NNS(=O)(=O)c1ccc2ccccc2c1	1	-28	38*	-1	-5	28	6.1*
O=C(CSCc1ccccc1)Nc1cccc(C(=O)Nc2ccccc2C(=O)O)c1	4	11	72*	1	18	55*	18*
O=[N+]([O-])c1cccc(-c2cc(-c3cc(Br)ccc3O)[nH]n2)c1	-1	5	37*	34	-6	27	16*
COc1ccc(OC)c(S(=O)(=O)N(C)CC(=O)N2CCCCC2)c1	14	-6	-4	0	0	x	x
O=C(CSc1nnc(-c2ccco2)n1-c1ccc(Cl)cc1)Nc1ccccc1-c1ccccc1	x	x	3	x	x	x	x
CCc1ccc(NC(=O)C(C)OC(=O)c2ccc(NS(=O)(=O)c3ccc(C)c([N+](=O)[O-])c3)cc2)cc1 (stereo not drawn)	35	17	85*	-1	-8	82*	48*
CCOc1ccccc1C(=O)N1CCC(Oc2cccnc2)CC1	x	x	3	x	x	x	x
O=S1(=O)c2ccc(N3CC[C@H](O)C3)cc2O[C@@H]2CCN1C2	x	x	2	x	x	x	x
Cc1ccc(NC(=O)CC(=O)c2ccc([N+](=O)[O-])cc2)cc1S(=O)(=O)Nc1cccc(Cl)c1	39	24	50*	2	-4	64*	25*
